The values that follow come from ChEMBL document CHEMBL2062498, “3-Arylcoumarin derivatives manifest anti-proliferative activity through Hsp90 inhibition” (ACS Med Chem Lett, 2012).

One assay concerns MCF7. In words: Antiproliferative activity against estrogen receptor-positive in human MCF7 cells. The assay is classed as functional, cell-based. Summed up: (§1)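 IC50 values for growth inhibition are reported as means ± standard deviations from at least two separate experiments, each run in triplicate.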
The subject of a further assay is SK-BR-3. In words: Antiproliferative activity against estrogen receptor-negative Her2 overexpressing in human SKBR3 cells. The assay is classed as functional, cell-based. Summed up: as §1
The target of assay [1] is Heat shock protein HSP 90-beta (Homo sapiens) (UniProt P08238). Kind of assay: Inhibition of HSP90 in human MCF7 cells assessed as degradation of Akt protein after 24 hrs by Western blot analysis. The assay is classed as cell-based. Summed up:
(§2)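 MCF-7 breast cancer cells were exposed to a range of test concentrations (μM) for 24 h, then lysed. Lysates were immunoblotted for the Hsp90-dependent clients Raf-1 and Akt, and also for Hsp90 itself. Actin served as the non-Hsp90-dependent reference protein.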
Background: In western blotting, separated proteins are transferred to a membrane and probed.

For assay [2] the target is unchanged. In words: Inhibition of HSP90 in human MCF7 cells assessed as degradation of Raf1 protein after 24 hrs by Western blot analysis. In kind it is cell-based. In outline:
as §2

pIC50: −log10 of the molar value.

Chain of Heat shock protein HSP 90-beta (Homo sapiens) (P08238 whole entry): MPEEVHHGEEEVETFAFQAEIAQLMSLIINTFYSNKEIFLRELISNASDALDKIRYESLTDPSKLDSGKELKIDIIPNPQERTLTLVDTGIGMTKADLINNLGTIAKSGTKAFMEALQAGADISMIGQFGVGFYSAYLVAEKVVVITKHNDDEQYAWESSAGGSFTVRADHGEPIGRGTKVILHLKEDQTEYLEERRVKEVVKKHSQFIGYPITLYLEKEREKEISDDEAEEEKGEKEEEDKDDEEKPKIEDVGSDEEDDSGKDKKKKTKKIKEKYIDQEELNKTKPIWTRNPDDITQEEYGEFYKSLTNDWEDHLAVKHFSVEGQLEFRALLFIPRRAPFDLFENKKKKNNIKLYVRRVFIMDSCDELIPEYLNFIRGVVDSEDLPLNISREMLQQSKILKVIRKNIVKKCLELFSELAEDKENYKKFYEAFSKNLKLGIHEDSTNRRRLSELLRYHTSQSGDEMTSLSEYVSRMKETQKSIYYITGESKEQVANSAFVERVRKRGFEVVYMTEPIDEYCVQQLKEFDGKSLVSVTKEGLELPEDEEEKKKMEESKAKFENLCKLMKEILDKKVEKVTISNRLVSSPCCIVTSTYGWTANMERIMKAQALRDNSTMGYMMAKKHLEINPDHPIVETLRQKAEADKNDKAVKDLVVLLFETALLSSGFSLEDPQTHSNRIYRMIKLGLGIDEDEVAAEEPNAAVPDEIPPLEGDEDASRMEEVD

Turning to `Cc1c(OC2CCN(C)CC2)ccc2cc(-c3ccc(F)cc3)c(=O)oc12`, the pIC50 – broadly, the negative decadic logarithm of the IC50, by convention in mol/L – in the assay with MCF7 was 5.42; in the assay with SK-BR-3 it was 5.13.
The matching figures for `CN1CCC(Oc2ccc3cc(-c4ccc(C(C)(C)C)cc4)c(=O)oc3c2)CC1`: 5.63 and 5.35.
The matching figures for `CN1CCC(Oc2ccc3cc(-c4cc5ccccc5o4)c(=O)oc3c2)CC1`: 5.31 and 5.23.
Regarding `CN1CCC(Oc2ccc3cc(-c4cccc(C(F)(F)F)c4)c(=O)oc3c2)CC1`, the pIC50 with MCF7 is 5.33; with SK-BR-3, 5.04.
The matching figures for `COc1ccc(-c2cc3ccc(OC4CCN(C)CC4)c(C)c3oc2=O)cc1`: 5.71 and 5.26.
Take `CN1CCC(Oc2ccc3cc(-c4ccc(Oc5ccccc5)cc4)c(=O)oc3c2)CC1`: the negative logarithm of the IC50 (pIC50) is 5.84 in the assay on MCF7 and 5.35 in the assay on SK-BR-3.
For the molecule `CN1CCC(Oc2ccc3cc(-c4ccc5c(c4)OCO5)c(=O)oc3c2)CC1`, the figures for the negative-log IC50 (pIC50) in the assay with MCF7 and with SK-BR-3 were 5.06 and 4.83, respectively.
The matching figures for `CN1CCC(Oc2ccc3cc(-c4cccc(F)c4)c(=O)oc3c2)CC1`: 5.12 and 4.60.
The matching figures for `CN1CCC(Oc2ccc3cc(-c4cccc(Cl)c4)c(=O)oc3c2)CC1`: 5.24 and 5.02.
Consider `CN1CCC(Oc2ccc3cc(-c4cc5ccccc5s4)c(=O)oc3c2)CC1`, for which the pIC50 is 6.09 with MCF7 and 6.01 in the assay with SK-BR-3. Besides, the inhibition entry in assay [1] and in assay [2] was “Dose-dependent effect” throughout.
Consider `Cc1c(OC2CCN(C)CC2)ccc2cc(-c3ccc4c(c3)OCO4)c(=O)oc12`, for which the values for the pIC50 in the assay with MCF7 and in the assay with SK-BR-3 were 5.43 and 5.28, respectively.
With `CN1CCC(Oc2ccc3cc(-c4ccc(-c5ccccc5)cc4)c(=O)oc3c2)CC1`, the negative logarithm of the IC50 (pIC50) with MCF7 was 5.51; in the assay with SK-BR-3 it was 5.48.
The matching figures for `CN1CCC(Oc2ccc3cc(-c4cccc(C#N)c4)c(=O)oc3c2)CC1`: 5.07 and 4.97.
The matching figures for `CN1CCC(Oc2ccc3cc(-c4ccccc4Cl)c(=O)oc3c2)CC1`: 4.98 and 4.60.
For `Cc1c(OC2CCN(C)CC2)ccc2cc(-c3ccc(OC(F)(F)F)cc3)c(=O)oc12`, the pIC50 in the assay with MCF7 was 5.78; in the assay on SK-BR-3 it was 5.35.
`CN1CCC(Oc2ccc3cc(-c4ccc(Cl)cc4)c(=O)oc3c2)CC1`: the negative-log IC50 (pIC50) in the assay on MCF7 was 5.41; in the assay on SK-BR-3, 5.08.
Take `CN1CCC(Oc2ccc3cc(-c4ccc(OC(F)(F)F)cc4)c(=O)oc3c2)CC1`: the negative-log IC50 (pIC50) in the assay on MCF7 is 5.39; with SK-BR-3, 5.24.
The matching figures for `Cc1c(OC2CCN(C)CC2)ccc2cc(-c3ccccc3)c(=O)oc12`: 5.11 and 4.85.
Turning to `CN1CCC(Oc2ccc3cc(-c4ccccc4)c(=O)oc3c2)CC1`, the values for the pIC50 in the assay with MCF7 and in the assay with SK-BR-3 were 4.54 and 4.42, respectively.
As to `COc1ccc(-c2cc3ccc(OC4CCN(C)CC4)cc3oc2=O)cc1`, the negative logarithm of the IC50 (pIC50) is 4.77 with MCF7 and 4.52 with SK-BR-3.
On to `Cc1ccc(-c2cc3ccc(OC4CCN(C)CC4)cc3oc2=O)cc1`, for which the pIC50 in the assay on MCF7 is 5.07; in the assay with SK-BR-3, 4.95.
As to `Cc1c(OC2CCN(C)CC2)ccc2cc(-c3ccc(Cl)cc3)c(=O)oc12`, the pIC50 was 5.91 with MCF7 and 5.31 with SK-BR-3.
For `CN1CCC(Oc2ccc3cc(-c4ccccc4-c4ccccc4)c(=O)oc3c2)CC1`, the pIC50 in the assay on MCF7 and in the assay with SK-BR-3 was 4.81 in each case.
For the molecule `CN1CCC(Oc2ccc3cc(-c4ccc(F)cc4)c(=O)oc3c2)CC1`, the pIC50 is 4.98 in the assay with MCF7 and 4.36 with SK-BR-3.
